Data from ChEMBL document CHEMBL1135595, “Design, synthesis and biological evaluation of novel N-alkyl- and N-acyl-(7-substituted-2-phenylimidazo[1,2-a][1,3,5]triazin-4-yl)amines (ITAs) as novel A(1) adenosine receptor antagonists” (J Med Chem, 2002).

Columns and labels:
[1] = target: Adenosine receptor A2a (Bos taurus); assay: Displacement of [3H]- CGS-21680 from Adenosine A2a receptor in bovine striatal membranes.
Adenosine receptor A1 = target: T1, Adenosine receptor A1 (Bos taurus, UniProt P28190); assay: Displacement of [3H]CHA from Adenosine A1 receptor in bovine cortical membranes.; type: cell membranes
T1 sequence (P28190 whole entry): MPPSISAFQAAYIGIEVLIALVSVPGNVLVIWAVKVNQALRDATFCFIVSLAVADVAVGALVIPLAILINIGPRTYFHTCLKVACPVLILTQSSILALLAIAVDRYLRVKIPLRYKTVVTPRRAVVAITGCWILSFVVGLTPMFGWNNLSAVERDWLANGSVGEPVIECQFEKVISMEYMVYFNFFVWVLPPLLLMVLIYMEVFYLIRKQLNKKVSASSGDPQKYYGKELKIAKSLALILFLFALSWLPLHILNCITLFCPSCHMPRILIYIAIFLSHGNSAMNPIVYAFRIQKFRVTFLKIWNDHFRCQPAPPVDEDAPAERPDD
Method in brief: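 Compounds were dissolved in DMSO (≤2% in assay) and tested at six or more concentrations. n = 4 independent experiments in triplicate. Ki and IC50 ± SEM came from iterative curve fitting. Protein was measured with BSA as standard after NaOH (0.75 N) solubilization.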

| Ki [1] [nM] | Ki (Adenosine receptor A1) [nM] | Structure (SMILES) |
| --- | --- | --- |
| 3200 | 23 | CC(=O)Nc1nc(-c2ccccc2)nc2nc(-c3ccccc3)cn12 |
| > 10000 | > 10000 | CCC(=O)CNc1nc(-c2ccccc2)nc2nc(C)cn12 |
| – | > 10000 | CC(=O)CNc1nc(-c2ccccc2)nc2nc(-c3ccccc3)cn12 |
| – | 3.3 | CCc1cn2c(NC(=O)C3CCCC3)nc(-c3ccccc3)nc2n1 |
| – | > 10000 | CCc1cn2c(NCC(C)=O)nc(-c3ccccc3)nc2n1 |
| > 10000 | 5.8 | CC(C)c1cn2c(NC(=O)C3CCCC3)nc(-c3ccccc3)nc2n1 |
| – | 2360 | CC(=O)CNc1nc(-c2ccccc2)nc2nc(C(C)C)cn12 |
| 4100 | 41 | Cc1cn2c(NC3CCCC3)nc(-c3ccccc3)nc2n1 |
| – | 231 | Cc1cn2c(NCC3CCCCC3)nc(-c3ccccc3)nc2n1 |
| 2500 | 17 | O=C(Nc1nc(-c2ccccc2)nc2nc(-c3ccccc3)cn12)C1CCCC1 |
| – | 332 | Cc1cn2c(N)nc(-c3ccccc3)nc2n1 |
| > 10000 | 855 | CC(=O)Nc1nc(-c2ccccc2)nc2nc(C)cn12 |
| – | 3900 | Cc1cn2c(NCc3ccccc3)nc(-c3ccccc3)nc2n1 |
| – | 27.2 | Cc1cn2c(NC(=O)c3ccccc3)nc(-c3ccccc3)nc2n1 |
| > 10000 | 12 | CC(=O)CNc1nc(-c2ccccc2)nc2nc(C)cn12 |
| – | 4.4 | Cc1cn2c(NC(=O)C3CCCC3)nc(-c3ccccc3)nc2n1 |
| – | 116 | Cc1cn2c(NC(=O)C3CCCCC3)nc(-c3ccccc3)nc2n1 |
| > 10000 | 511 | Cc1cn2c(NC34C[C@H]5C[C@@H](C3)C[C@@H](C4)C5)nc(-c3ccccc3)nc2n1 |
